Measurements from ChEMBL document CHEMBL3808334, “Synthesis and in vitro evaluation of novel triazine analogues as anticancer agents and their interaction studies with bovine serum albumin” (Eur J Med Chem, 2016).

Legend:
[1] = Growth inhibition of human RPMI8226 cells incubated for 48 hrs by sulforhodamine B assay; type: functional; details: RPMI-8226, 48 h
How it was run: (§1)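 Cells were plated at 5,000–40,000 per well according to doubling time and preincubated 24 h at 37 °C in 5% CO2; time-zero plates were then TCA-fixed. Five concentrations (10-fold or ½-log dilutions, DMSO stock) were incubated 48 h. Cells were TCA-fixed, stained with 0.4% SRB and read at 515 nm. GI50 was taken where [(Ti−Tz)/(C−Tz)]×100 = 50.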

[2] = Growth inhibition of human HCC2998 cells assessed as cell growth at 10^-5 M incubated for 48 hrs by sulforhodamine B assay; type: functional; details: HCC 2998, 48 h, read-out: Activity
How it was run: (§2)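 Cells seeded at 5,000–40,000/well according to doubling time and preincubated 24 h at 37 °C, 5% CO2. Time-zero plates were TCA-fixed. DMSO concentrate was diluted in medium with 50 µg/ml gentamicin to give five concentrations (10-fold or ½ log steps), then exposed 48 h. Cells were TCA-fixed, stained with 0.4% SRB and read at 515 nm. Percent growth was taken against time-zero and control; GI50, TGI and LC50 derived.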

[3] = Growth inhibition of human TK10 cells assessed as cell growth at 10^-7 M incubated for 48 hrs by sulforhodamine B assay; type: functional; details: TK-10, 48 h, read-out: Activity
MDA-MB-231 = assay: Growth inhibition of human MDA-MB-231 cells incubated for 48 hrs by sulforhodamine B assay; type: functional; details: MDA-MB-231, 48 h; how it was run: as §1
[4] = Growth inhibition of human PC3 cells assessed as cell growth at 10^-5 M incubated for 48 hrs by sulforhodamine B assay; type: functional; details: PC-3, 48 h, read-out: Activity
NCI-H460 = assay: Growth inhibition of human NCI-H460 cells incubated for 48 hrs by sulforhodamine B assay; type: functional; details: NCI-H460, 48 h; how it was run: as §1
[5] = Growth inhibition of human SNB19 cells assessed as cell growth at 10^-8 M incubated for 48 hrs by sulforhodamine B assay; type: functional; details: SNB-19, 48 h, read-out: Activity
SK-MEL-5 = assay: Growth inhibition of human SK-MEL-5 cells assessed as cell growth at 10^-4 M incubated for 48 hrs by sulforhodamine B assay; type: functional; details: SK-MEL-5, 48 h, read-out: Activity
[6] = Growth inhibition of human OVCAR4 cells incubated for 48 hrs by sulforhodamine B assay; type: functional; details: OVCAR-4, 48 h; how it was run: as §1
NCI-H226 = assay: Growth inhibition of human NCI-H226 cells incubated for 48 hrs by sulforhodamine B assay; type: functional; details: NCI-H226, 48 h; how it was run: as §1
MCF7 = assay: Growth inhibition of human MCF7 cells incubated for 48 hrs by sulforhodamine B assay; type: functional; details: MCF7, 48 h; how it was run: as §1
[7] = Growth inhibition of human SF268 cells assessed as cell growth at 10^-4 M incubated for 48 hrs by sulforhodamine B assay; type: functional; details: SF-268, 48 h, read-out: Activity
T47D = assay: Growth inhibition of human T47D cells assessed as cell growth at 10^-6 M incubated for 48 hrs by sulforhodamine B assay; type: functional; details: read-out: Activity
[8] = Growth inhibition of human TK10 cells incubated for 48 hrs by sulforhodamine B assay; type: functional; details: TK-10, 48 h; how it was run: as §1
[9] = Growth inhibition of human HCT116 cells assessed as cell growth at 10^-7 M incubated for 48 hrs by sulforhodamine B assay; type: functional; details: HCT-116, 48 h, read-out: Activity; how it was run: as §2
MDA-MB-468 = assay: Growth inhibition of human MDA-MB-468 cells assessed as cell growth at 10^-5 M incubated for 48 hrs by sulforhodamine B assay; type: functional; details: MDA-MB-468, 48 h, read-out: Activity
U-251 = assay: Growth inhibition of human U251 cells assessed as cell growth at 10^-7 M incubated for 48 hrs by sulforhodamine B assay; type: functional; details: U-251, 48 h, read-out: Activity
SK-MEL-2 [10] = assay: Growth inhibition of human SK-MEL-2 cells assessed as cell growth at 10^-4 M incubated for 48 hrs by sulforhodamine B assay; type: functional; details: SK-MEL-2, 48 h, read-out: Activity
[11] = Growth inhibition of human OVCAR8 cells assessed as cell growth at 10^-4 M incubated for 48 hrs by sulforhodamine B assay; type: functional; details: OVCAR-8, 48 h, read-out: Activity
Albumin = Albumin (Bos taurus, UniProt P02769); assay: Binding affinity to bovine serum albumin assessed as hyperchromicity in absorption spectra up to 20 uM after 5 mins by UV-visible spectroscopic analysis relative to control; type: ADME; details: cattle, isolated protein
How it was run: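 UV-visible absorption titration of 10 µM BSA in 0.1 M phosphate buffer pH 7.4 with increasing compound, 0–20 µM. Compounds diluted from DMSO stocks into buffer. Spectra recorded 200–800 nm in a 1 cm quartz cell at 300 K after 5 min equilibration. The BSA band is at 279 nm; changes are compared with BSA alone.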

[12] = Growth inhibition of human SKOV3 cells assessed as cell growth at 10^-4 M incubated for 48 hrs by sulforhodamine B assay; type: functional; details: SK-OV-3, 48 h, read-out: Activity
[13] = Growth inhibition of human PC3 cells assessed as cell growth at 10 uM incubated for 48 hrs by sulforhodamine B assay; type: functional; details: PC-3, 48 h, read-out: Activity
SK-MEL-2 [14] = assay: Growth inhibition of human SK-MEL-2 cells assessed as cell growth at 10^-6 M incubated for 48 hrs by sulforhodamine B assay; type: functional; details: SK-MEL-2, 48 h, read-out: Activity
[15] = Growth inhibition of human UO31 cells assessed as cell growth at 10^-6 M incubated for 48 hrs by sulforhodamine B assay; type: functional; details: UO-31, 48 h, read-out: Activity
[16] = read-out: LC50 (the source's name)
[17] = read-out: pLC50 (the source's name) (converted)

Sequence of Albumin (P02769 whole entry): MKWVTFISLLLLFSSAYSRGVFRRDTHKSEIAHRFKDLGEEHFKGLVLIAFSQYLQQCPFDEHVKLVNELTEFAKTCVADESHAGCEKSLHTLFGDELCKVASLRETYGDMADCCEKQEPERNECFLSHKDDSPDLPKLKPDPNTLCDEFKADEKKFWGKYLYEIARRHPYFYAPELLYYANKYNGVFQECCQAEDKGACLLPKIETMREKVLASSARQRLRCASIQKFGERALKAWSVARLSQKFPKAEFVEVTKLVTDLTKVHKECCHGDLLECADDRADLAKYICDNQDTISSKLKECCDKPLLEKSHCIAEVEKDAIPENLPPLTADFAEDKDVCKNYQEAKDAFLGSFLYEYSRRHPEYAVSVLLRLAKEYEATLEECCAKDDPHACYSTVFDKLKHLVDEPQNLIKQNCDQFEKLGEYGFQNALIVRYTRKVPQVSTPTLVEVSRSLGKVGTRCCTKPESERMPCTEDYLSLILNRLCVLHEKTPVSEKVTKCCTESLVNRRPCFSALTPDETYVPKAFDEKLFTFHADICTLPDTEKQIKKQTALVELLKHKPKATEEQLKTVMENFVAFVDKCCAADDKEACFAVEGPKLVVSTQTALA

SMILES: Fc1ccc(-c2nc(Nc3ccc(-c4nc5ccccc5[nH]4)cc3)nc(N3CCOCC3)n2)cc1
- GI50 ([1]; read-out: GI50): 1.93 µM
- CC50 [1, 16]: > 100 µM
- TGI ([1]; read-out: TGI): 6.54 µM
- GI50 ([1]; read-out: pGI50 (converted)): 1.95 µM
- CC50 [1, 17]: > 100 µM
- TGI ([1]; read-out: pTGI (converted)): 6.61 µM
- growth at 10 µM [2]: 4%
- growth at 0.1 µM [3]: 88%
- GI50 (MDA-MB-231; read-out: GI50): 1.63 µM
- CC50 (MDA-MB-231; [16]): > 100 µM
- TGI (MDA-MB-231; read-out: TGI): 4.76 µM
- GI50 (MDA-MB-231; read-out: pGI50 (converted)): 1.62 µM
- CC50 (MDA-MB-231; [17]): > 100 µM
- TGI (MDA-MB-231; read-out: pTGI (converted)): 4.79 µM
- growth at 10 µM [4]: -20%
- GI50 (NCI-H460; read-out: GI50): 2.48 µM
- CC50 (NCI-H460; [16]): > 100 µM
- TGI (NCI-H460; read-out: TGI): 6.51 µM
- GI50 (NCI-H460; read-out: pGI50 (converted)): 2.45 µM
- CC50 (NCI-H460; [17]): > 100 µM
- TGI (NCI-H460; read-out: pTGI (converted)): 6.46 µM
- growth at 0.01 µM [5]: 102%
- growth at 100 µM (SK-MEL-5): -90%
- GI50 ([6]; read-out: GI50): 3.13 µM
- CC50 [6, 16]: > 100 µM
- TGI ([6]; read-out: TGI): 13 µM
- GI50 ([6]; read-out: pGI50 (converted)): 3.16 µM
- CC50 [6, 17]: > 100 µM
- TGI ([6]; read-out: pTGI (converted)): 13.2 µM
- GI50 (NCI-H226; read-out: GI50): 3.32 µM
- CC50 (NCI-H226; [16]): > 100 µM
- TGI (NCI-H226; read-out: TGI): 8.6 µM
- GI50 (NCI-H226; read-out: pGI50 (converted)): 3.31 µM
- CC50 (NCI-H226; [17]): > 100 µM
- TGI (NCI-H226; read-out: pTGI (converted)): 8.51 µM
- GI50 (MCF7; read-out: GI50): 2.59 µM
- CC50 (MCF7; [16]): > 100 µM
- TGI (MCF7; read-out: TGI): > 100 µM
- GI50 (MCF7; read-out: pGI50 (converted)): 2.57 µM
- CC50 (MCF7; [17]): > 100 µM
- TGI (MCF7; read-out: pTGI (converted)): > 100 µM
- growth at 100 µM [7]: -4%
- growth at 1 µM (T47D): 88%
- GI50 ([8]; read-out: GI50): 2.91 µM
- CC50 [8, 16]: > 100 µM
- TGI ([8]; read-out: TGI): 8.54 µM
- GI50 ([8]; read-out: pGI50 (converted)): 2.88 µM
- CC50 [8, 17]: > 100 µM
- TGI ([8]; read-out: pTGI (converted)): 8.51 µM
- growth at 0.1 µM [9]: 94%
- growth at 10 µM (MDA-MB-468): -14%
- growth at 0.1 µM (U-251): 102%
- growth at 100 µM (SK-MEL-2 [10]): -50%
- growth at 100 µM [11]: -44%
- Activity (Albumin): 86.8%
- growth at 100 µM [12]: -49%
- growth at 10 µM [13]: 2.31%
- growth at 1 µM (SK-MEL-2 [14]): 99%
- growth at 1 µM [15]: 90%
